Measured values reported in ChEMBL document CHEMBL1687792, “vanM, a new glycopeptide resistance gene cluster found in Enterococcus faecium” (2010).
≈ marks a conversion by molar mass, not a printed value. Calls of active or inactive are those of the source. The calls are words filed in the database; no cut-off is given here.

What was measured:
Enterococcus faecium [1] = experiment: Antimicrobial activity against glycopeptide-resistant Enterococcus faecium isolate HS0649 harboring MLST sequence type ST17 and pulsotype B expressing vanA gene cluster isolated from exudate of patient by Etest
Enterococcus faecium [2] = experiment: Antimicrobial activity against glycopeptide-resistant Enterococcus faecium isolate HS05417 harboring MLST sequence type ST17 and pulsotype A expressing vanA gene cluster isolated from urine of patient by Etest
Enterococcus faecium [3] = experiment: Antimicrobial activity against glycopeptide-resistant Enterococcus faecium isolate HS0661 harboring MLST sequence type ST78 and pulsotype C expressing vanM gene cluster isolated from exudate of patient by Etest
Enterococcus faecium [4] = experiment: Antimicrobial activity against glycopeptide-resistant Enterococcus faecium isolate HS08369 harboring MLST sequence type ST18 and pulsotype G expressing vanM gene cluster isolated from urine of patient by Etest
Enterococcus faecium [5] = experiment: Antimicrobial activity against glycopeptide-resistant Enterococcus faecium isolate HS07261 harboring MLST sequence type ST78 and pulsotype D expressing vanM gene cluster isolated from urine of patient by Etest
Enterococcus faecium [6] = experiment: Antimicrobial activity against glycopeptide-resistant Enterococcus faecium isolate HS0847 harboring MLST sequence type ST78 and pulsotype E expressing vanM gene cluster isolated from urine of patient by Etest
Enterococcus faecium [7] = experiment: Antimicrobial activity against rifampin-, fusidic acid-resistant Enterococcus faecium BM-4105 by Etest; assay type: functional
Procedure, shortened: (§1)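 MIC by Etest on Mueller-Hinton agar, run per manufacturer's instructions and interpreted by CLSI recommendations. Same method for donor, recipient (BM4105RF, Fusr Rifr) and transconjugants. Transconjugants came from filter mating and were selected on BHI agar with rifampin (100 μg/ml) or fusidic acid (10 μg/ml) plus vancomycin (10 μg/ml).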

Enterococcus faecium [8] = experiment: Antimicrobial activity against glycopeptide-resistant Enterococcus faecium isolate HS0761 harboring MLST sequence type ST78 and pulsotype C expressing vanM gene cluster isolated from urine of patient by Etest
Enterococcus faecium [9] = experiment: Antimicrobial activity against glycopeptide-resistant Enterococcus faecium isolate HS06188 harboring MLST sequence type ST78 and pulsotype A expressing vanA gene cluster isolated from urine of patient by Etest
Enterococcus faecium [10] = experiment: Antimicrobial activity against Enterococcus faecium BM-0661 transconjugant by Etest; assay type: functional
Procedure, shortened: as §1

Enterococcus faecium [11] = experiment: Antimicrobial activity against glycopeptide-resistant Enterococcus faecium isolate HS08257 harboring MLST sequence type ST341 and pulsotype F expressing vanM gene cluster isolated from urine of patient by Etest
Enterococcus faecium [12] = experiment: Antimicrobial activity against glycopeptide-resistant Enterococcus faecium isolate HS05446 harboring MLST sequence type ST17 and pulsotype B expressing vanA gene cluster isolated from urine of patient by Etest
Enterococcus faecalis = experiment: Induction of VanM gene cluster in glycopeptide-resistant Enterococcus […] isolate HS0661 harboring MLST sequence type ST78 and pulsotype C expressing vanM gene cluster isolated from exudate of patient assessed as UDP-MurNAc-tetrapeptide-D-lactate at 50 ug/mL by LC-MS method; assay type: functional, organism-based
Procedure, shortened: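 Efm-HS0661 was grown in BHI broth to OD650 0.4, then exposed to glycopeptide at 50 μg/ml for a further 120 min. Peptidoglycan precursors were extracted and separated on a C18 column at 30 μl/min using a linear gradient over 18 min. Eluent A was 10 mM ammonium acetate, pH 5; eluent B was 2% acetonitrile in the same buffer. Precursors were identified by MS from fragments at m/z 562 and 747.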

Row | Structure (SMILES) | MIC (Enterococcus faecium [1]) [µg/mL] | MIC (Enterococcus faecium [2]) [µg/mL] | MIC (Enterococcus faecium [3]) [µg/mL] | MIC (Enterococcus faecium [4]) [µg/mL] | MIC (Enterococcus faecium [5]) [µg/mL] | MIC (Enterococcus faecium [6]) [µg/mL] | MIC (Enterococcus faecium [7]) [µg/mL] | MIC (Enterococcus faecium [8]) [µg/mL] | MIC (Enterococcus faecium [9]) [µg/mL] | MIC (Enterococcus faecium [10]) [µg/mL] | MIC (Enterococcus faecium [11]) [µg/mL] | MIC (Enterococcus faecium [12]) [µg/mL] | Activity (Enterococcus faecalis)
1 | CO[C@H]1/C=C/O[C@@]2(C)Oc3c(C)c(O)c4c(O)c(c(/C=N/N5CCN(C)CC5)c(O)c4c3C2=O)NC(=O)/C(C)=C\C=C\[C@H](C)[C@H](O)[C@@H](C)[C@@H](O)[C@@H](C)[C@H](OC(C)=O)[C@@H]1C [RIFAMPIN] | 4 (≈ 4.86 µM) | 0.25 (≈ 0.304 µM) | 4 (≈ 4.86 µM) | 16 (≈ 19.4 µM) | > 32 | > 32 | > 32 | 3 (≈ 3.65 µM) | 0.19 (≈ 0.231 µM) | > 32 | 8 (≈ 9.72 µM) | 4 (≈ 4.86 µM) | –
2 | CN[C@H](CC(C)C)C(=O)N[C@H]1C(=O)N[C@@H](CC(N)=O)C(=O)N[C@H]2C(=O)N[C@H]3C(=O)N[C@H](C(=O)N[C@H](C(=O)O)c4cc(O)cc(O)c4-c4cc3ccc4O)[C@H](O)c3ccc(c(Cl)c3)Oc3cc2cc(c3O[C@@H]2O[C@H](CO)[C@@H](O)[C@H](O)[C@H]2O[C@H]2C[C@](C)(N)[C@H](O)[C@H](C)O2)Oc2ccc(cc2Cl)[C@H]1O [VANCOMYCIN] | > 256 | > 256 | > 256 | > 256 | > 256 | > 256 | 0.75 (≈ 0.518 µM) | > 256 | > 256 | > 256 | > 256 | > 256 | Active
3 | O=C1CN(/N=C/c2ccc([N+](=O)[O-])o2)C(=O)N1 [NITROFURANTOIN] | > 512 | 128 (≈ 537 µM) | 64 (≈ 269 µM) | 32 (≈ 134 µM) | 128 (≈ 537 µM) | 64 (≈ 269 µM) | 16 (≈ 67.2 µM) | 64 (≈ 269 µM) | 128 (≈ 537 µM) | 16 (≈ 67.2 µM) | 196 (≈ 823 µM) | 16 (≈ 67.2 µM) | –
4 | C[C@H]1c2cccc(O)c2C(=O)C2=C(O)[C@]3(O)C(=O)C(C(N)=O)=C(O)[C@@H](N(C)C)[C@@H]3[C@@H](O)[C@@H]21.O [DOXYCYCLINE] | 6 | 0.19 | 0.125 | 32 | 0.19 | 0.094 | 0.094 | 0.125 | 0.125 | 0.094 | 0.19 | 6 | –
5 | CC(=O)NC[C@H]1CN(c2ccc(N3CCOCC3)c(F)c2)C(=O)O1 [LINEZOLID] | 1.5 (≈ 4.45 µM) | 1.5 (≈ 4.45 µM) | 1.5 (≈ 4.45 µM) | – | 1.5 (≈ 4.45 µM) | – | 1.5 (≈ 4.45 µM) | 1.5 (≈ 4.45 µM) | 1.5 (≈ 4.45 µM) | 1 (≈ 2.96 µM) | – | 1.5 (≈ 4.45 µM) | –
